≈ marks a conversion by molar mass, not a printed value.
Tested on: Talaromyces funiculosus
Test: Antifungal activity against Penicillium funiculosum ATCC 36839 after 72 hrs by serial dilution technique
Assay type: functional
Details: ATCC 36839, 72 h
How it was run: (§1)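 Serial dilution in malt broth; compounds from 1 mg/ml stocks in 5% DMSO; 72 h at 28 °C. MIC is the lowest concentration with no visible growth under a binocular microscope. Run in duplicate, repeated three times.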
For CN(C)c1ccc(/C=C2\S/C(=N/c3nccs3)NC2=O)cc1, the MIC was 7.6 µM (≈ 2.51 µg/mL).

Molecular target: T1, Prostaglandin G/H synthase 1 (Ovis aries) (UniProt P05979)
T1 sequence (whole entry): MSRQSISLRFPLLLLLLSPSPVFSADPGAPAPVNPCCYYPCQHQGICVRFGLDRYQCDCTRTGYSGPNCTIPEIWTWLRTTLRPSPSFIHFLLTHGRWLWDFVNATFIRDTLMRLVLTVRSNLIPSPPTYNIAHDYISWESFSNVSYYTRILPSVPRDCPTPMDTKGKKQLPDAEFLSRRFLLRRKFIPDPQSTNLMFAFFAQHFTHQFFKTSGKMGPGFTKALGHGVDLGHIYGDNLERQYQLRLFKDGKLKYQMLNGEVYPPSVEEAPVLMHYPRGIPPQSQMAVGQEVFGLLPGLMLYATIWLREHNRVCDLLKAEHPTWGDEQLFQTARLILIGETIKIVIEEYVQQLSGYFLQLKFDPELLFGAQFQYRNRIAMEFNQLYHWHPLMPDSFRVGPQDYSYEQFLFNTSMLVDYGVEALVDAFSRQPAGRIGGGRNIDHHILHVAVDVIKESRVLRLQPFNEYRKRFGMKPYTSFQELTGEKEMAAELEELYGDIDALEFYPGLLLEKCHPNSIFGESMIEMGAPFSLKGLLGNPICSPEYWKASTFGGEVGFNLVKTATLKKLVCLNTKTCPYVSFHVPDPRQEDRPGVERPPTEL
Test: Inhibition of ovine COX1 assessed as inhibition of PGF2a production by enzyme immunoassay
Design: concentration or dose not given beside the values
Details: concentration not given here
How it was run: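 Ovine COX-1 from a commercial screening kit, tested with 0.1 µM arachidonic acid, which is below the saturating level. COX-derived PGH2 is reduced by SnCl2 to PGF2a, quantified by enzyme immunoassay with a broad prostaglandin antibody. At least triplicate.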
CN(C)c1ccc(/C=C2\S/C(=N/c3nccs3)NC2=O)cc1 gave an inhibition of 50%.

Tested on: Aspergillus flavus
Test: Fungicidal activity against Aspergillus flavus ATCC 9643 after 72 hrs by serial subcultivation method
Assay type: functional
Details: ATCC 9643, 72 h
CN(C)c1ccc(/C=C2\S/C(=N/c3nccs3)NC2=O)cc1 showed an MFC of 15.2 µM (≈ 5.02 µg/mL).

Tested on: Aspergillus fumigatus
Test: Fungicidal activity against Aspergillus fumigatus after 72 hrs by serial subcultivation method
Assay type: functional
Details: not given
Work on CN(C)c1ccc(/C=C2\S/C(=N/c3nccs3)NC2=O)cc1 yielded an MFC of 15.2 µM (≈ 5.02 µg/mL).

Tested on: Aspergillus niger
Test: Fungicidal activity against Aspergillus niger ATCC 6275 after 72 hrs by serial subcultivation method
Assay type: functional
Details: ATCC 6275, 72 h
With CN(C)c1ccc(/C=C2\S/C(=N/c3nccs3)NC2=O)cc1 the MFC was 15.2 µM (≈ 5.02 µg/mL).

Tested on: Staphylococcus aureus
Test: Antibacterial activity against Staphylococcus aureus ATCC 6538 after 24 hr by microdilution test
Assay type: functional
Details: ATCC 6538, 24 h
How it was run: (§2)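 Broth microdilution in LB medium, about 1.0×10^4 cfu per well; compounds from 1 mg/ml stocks in 5% DMSO. Incubated 24 h. MIC is the lowest concentration with no visible growth under a binocular microscope. Run in duplicate, repeated three times.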
CN(C)c1ccc(/C=C2\S/C(=N/c3nccs3)NC2=O)cc1 showed an MIC of 30.3 µM (≈ 10 µg/mL).

Molecular target: not listed separately
Test: Inhibition of soybean lipoxygenase assessed as inhibition of sodium linolate conversion to 13-hydroperoxylinoleic acid after 4 mins by spectrophotometry
Design: species or system Glycine max
Details: read-out: IC50
With CN(C)c1ccc(/C=C2\S/C(=N/c3nccs3)NC2=O)cc1 the IC50 was 95 µM.

Tested on: Listeria monocytogenes
Test: Bactericidal activity against Listeria monocytogenes NCTC 7973 after 72 hrs by serial subcultivation method
Assay type: functional
Details: NCTC 7973, 72 h
CN(C)c1ccc(/C=C2\S/C(=N/c3nccs3)NC2=O)cc1 gave an MBC of 60.6 µM (≈ 20 µg/mL).

Tested on: Aspergillus flavus
Test: Antifungal activity against Aspergillus flavus ATCC 9643 after 72 hrs by serial dilution technique
Assay type: functional
Details: ATCC 9643, 72 h
How it was run: as §1
CN(C)c1ccc(/C=C2\S/C(=N/c3nccs3)NC2=O)cc1 showed an MIC of 15.2 µM (≈ 5.02 µg/mL).

Tested on: Aspergillus fumigatus
Test: Antifungal activity against Aspergillus fumigatus after 72 hrs by serial dilution technique
Assay type: functional
Details: not given
How it was run: as §1
CN(C)c1ccc(/C=C2\S/C(=N/c3nccs3)NC2=O)cc1 showed an MIC of 15.2 µM (≈ 5.02 µg/mL).

Tested on: Staphylococcus aureus
Test: Bactericidal activity against Staphylococcus aureus ATCC 6538 after 72 hrs by serial subcultivation method
Assay type: functional
Details: ATCC 6538, 72 h
With CN(C)c1ccc(/C=C2\S/C(=N/c3nccs3)NC2=O)cc1 the MBC was 60.6 µM (≈ 20 µg/mL).

Tested on: Aspergillus niger
Test: Antifungal activity against Aspergillus niger ATCC 6275 after 72 hrs by serial dilution technique
Assay type: functional
Details: ATCC 6275, 72 h
How it was run: as §1
With CN(C)c1ccc(/C=C2\S/C(=N/c3nccs3)NC2=O)cc1 the MIC was 15.2 µM (≈ 5.02 µg/mL).

Tested on: Escherichia coli
Test: Bactericidal activity against Escherichia coli ATCC 35210 after 72 hrs by serial subcultivation method
Assay type: functional
Details: ATCC 35210, 72 h
In the case of CN(C)c1ccc(/C=C2\S/C(=N/c3nccs3)NC2=O)cc1, the MBC is reported as 15.2 µM (≈ 5.02 µg/mL).

Tested on: Trichoderma viride
Test: Fungicidal activity against Trichoderma viride IAM 5061 after 72 hrs by serial subcultivation method
Assay type: functional
Details: IAM 5061, 72 h
With CN(C)c1ccc(/C=C2\S/C(=N/c3nccs3)NC2=O)cc1 the MFC was 15.2 µM (≈ 5.02 µg/mL).

Tested on: Penicillium ochrochloron
Test: Antifungal activity against Penicillium ochrochloron ATCC 9112 after 72 hrs by serial dilution technique
Assay type: functional
Details: ATCC 9112, 72 h
How it was run: as §1
Compound CN(C)c1ccc(/C=C2\S/C(=N/c3nccs3)NC2=O)cc1 has an MIC of 7.6 µM (≈ 2.51 µg/mL).

Tested on: Pseudomonas aeruginosa
Test: Bactericidal activity against Pseudomonas aeruginosa ATCC 27853 after 72 hrs by serial subcultivation method
Assay type: functional
Details: ATCC 27853, 72 h
With CN(C)c1ccc(/C=C2\S/C(=N/c3nccs3)NC2=O)cc1 the MBC was 60.6 µM (≈ 20 µg/mL).

Tested on: Mus musculus
Test: Antiinflammatory activity in AKR mouse assessed as inhibition of carrageenan-induced paw edema at 0.01 mmol/kg, ip measured after 3.5 hrs of carrageenan-challenge
Assay type: functional
Details: not given
How it was run: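 AKR mice of both sexes (pregnant females excluded), 6-10 per group, fasted during the experiment. Edema induced by intradermal 0.05 mL of 2% carrageenin into the right hind paw. Compound given at 0.01 mmol/kg ip, suspended in water with Tween-80, at the same time as carrageenin.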
In the case of CN(C)c1ccc(/C=C2\S/C(=N/c3nccs3)NC2=O)cc1, the inhibition in vivo at 10 µmol/kg is reported as 67.3%.

Tested on: Micrococcus flavus
Test: Antibacterial activity against Micrococcus flavus ATCC 10240 after 24 hr by microdilution test
Assay type: functional
Details: ATCC 10240, 24 h
How it was run: as §2
CN(C)c1ccc(/C=C2\S/C(=N/c3nccs3)NC2=O)cc1 showed an MIC of 7.6 µM (≈ 2.51 µg/mL).

Tested on: Escherichia coli
Test: Antibacterial activity against Escherichia coli ATCC 35210 after 24 hr by microdilution test
Assay type: functional
Details: ATCC 35210, 24 h
How it was run: as §2
CN(C)c1ccc(/C=C2\S/C(=N/c3nccs3)NC2=O)cc1 gave an MIC of 7.6 µM (≈ 2.51 µg/mL).

Tested on: Listeria monocytogenes
Test: Antibacterial activity against Listeria monocytogenes NCTC 7973 after 24 hr by microdilution test
Assay type: functional
Details: NCTC 7973, 24 h
How it was run: as §2
Compound CN(C)c1ccc(/C=C2\S/C(=N/c3nccs3)NC2=O)cc1 has an MIC of 30.3 µM (≈ 10 µg/mL).

Tested on: Talaromyces funiculosus
Test: Fungicidal activity against Penicillium funiculosum ATCC 36839 after 72 hrs by serial subcultivation method
Assay type: functional
Details: ATCC 36839, 72 h
Work on CN(C)c1ccc(/C=C2\S/C(=N/c3nccs3)NC2=O)cc1 yielded an MFC of 15.2 µM (≈ 5.02 µg/mL).

Tested on: Micrococcus flavus
Test: Bactericidal activity against Micrococcus flavus ATCC 10240 after 72 hrs by serial subcultivation method
Assay type: functional
Details: ATCC 10240, 72 h
With CN(C)c1ccc(/C=C2\S/C(=N/c3nccs3)NC2=O)cc1 the MBC was 15.2 µM (≈ 5.02 µg/mL).

Tested on: Bacillus cereus
Test: Bactericidal activity against Bacillus cereus clinical isolate after 72 hrs by serial subcultivation method
Assay type: functional
Details: not given
CN(C)c1ccc(/C=C2\S/C(=N/c3nccs3)NC2=O)cc1 showed an MBC of 15.2 µM (≈ 5.02 µg/mL).

Tested on: Mus musculus
Test: Acute toxicity in AKR mouse up to 0.5 mmol/kg, ip
Assay type: organism-based
Details: in vivo
In the case of CN(C)c1ccc(/C=C2\S/C(=N/c3nccs3)NC2=O)cc1, the Activity is reported as “Non-toxic”.

Tested on: Trichoderma viride
Test: Antifungal activity against Trichoderma viride IAM 5061 after 72 hrs by serial dilution technique
Assay type: functional
Details: IAM 5061, 72 h
How it was run: as §1
For CN(C)c1ccc(/C=C2\S/C(=N/c3nccs3)NC2=O)cc1, the MIC was 7.6 µM (≈ 2.51 µg/mL).

Tested on: Penicillium ochrochloron
Test: Fungicidal activity against Penicillium ochrochloron ATCC 9112 after 72 hrs by serial subcultivation method
Assay type: functional
Details: ATCC 9112, 72 h
Work on CN(C)c1ccc(/C=C2\S/C(=N/c3nccs3)NC2=O)cc1 yielded an MFC of 15.2 µM (≈ 5.02 µg/mL).

Tested on: Bacillus cereus
Test: Antibacterial activity against Bacillus cereus clinical isolate after 24 hr by microdilution test
Assay type: functional
Details: not given
How it was run: as §2
Compound CN(C)c1ccc(/C=C2\S/C(=N/c3nccs3)NC2=O)cc1 has an MIC of 7.6 µM (≈ 2.51 µg/mL).

Tested on: Pseudomonas aeruginosa
Test: Antibacterial activity against Pseudomonas aeruginosa ATCC 27853 after 24 hr by microdilution test
Assay type: functional
Details: ATCC 27853, 24 h
How it was run: as §2
Work on CN(C)c1ccc(/C=C2\S/C(=N/c3nccs3)NC2=O)cc1 yielded an MIC of 30.3 µM (≈ 10 µg/mL).

From ChEMBL document CHEMBL2311431, “Synthesis and biological evaluation of some 5-arylidene-2-(1,3-thiazol-2-ylimino)-1,3-thiazolidin-4-ones as dual anti-inflammatory/antimicrobial agents” (Bioorg Med Chem, 2013)
